Several values for one entry are separate records, joined by “and”; a condition that tells them apart may be missing. Identical values can stand only once.
System: HEK-293T
Experiment: Multiplex assay against HEK293T
Assay type: toxicity, cell-based
Conditions: human
Summary of the method: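 Cells stained live at seeding with Hoechst33342, BioTracker Green Microtubule Cytoskeleton Dye, MitoTracker Red and Annexin V Alexa Fluor 680 were imaged on a CQ1 microscope at 37°C and 5% CO2 after compound addition. Their classification by CellPathfinder machine-learning gating ran from Hoechst high-intensity objects versus normal cells, to healthy, pyknosed or fragmented nuclei among normal cells, to mitotic or apoptotic among pyknosed cells. Tubulin, mitochondrial-mass and membrane-permeability phenotypes are per cents of healthy-nucleus cells.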

[1] = 12 h, 1 µM, compound concentration 1 uM
[2] = 12 h, 10 µM, compound concentration 10 uM
[3] = 24 h, 1 µM, compound concentration 1 uM
[4] = 24 h, 10 µM, compound concentration 10 uM
[5] = 48 h, 1 µM, compound concentration 1 uM
[6] = 48 h, 10 µM, compound concentration 10 uM

## O=C(Nc1cc(-c2ccccc2)nn1-c1ccccc1F)c1ccc([N+](=O)[O-])cc1
[1]
  Population Apoptotic (%): 33% and 37%
  Population Fragmented Nuclei (%): 7% and 6%
  Population Healthy Nuclei (%): 78% and 83%
  Population Hoechst High Intensity Objects (%): 9% and 6%
  Population Membrane Permeable-Phenotype (%): 0%
  Population Mitochondria Different-Phenotype (%): 31% and 48%
  Population Mitotic Cells (%): 66% and 62%
  Population Normal (%): 90% and 94%
  Population Pyknosed Nuclei (%): 13% and 9%
  Population Tubulin-Different-Phenotype (%): 19%
  Total Cell Count: 402 and 417
[2]
  Population Apoptotic (%): 37% and 44%
  Population Fragmented Nuclei (%): 10% and 6%
  Population Healthy Nuclei (%): 71% and 73%
  Population Hoechst High Intensity Objects (%): 5% and 6%
  Population Membrane Permeable-Phenotype (%): 0%
  Population Mitochondria Different-Phenotype (%): 41% and 65%
  Population Mitotic Cells (%): 62% and 55%
  Population Normal (%): 94% and 93%
  Population Pyknosed Nuclei (%): 17% and 20%
  Population Tubulin-Different-Phenotype (%): 40% and 45%
  Total Cell Count: 342 and 367
[3]
  Population Apoptotic (%): 33% and 35%
  Population Fragmented Nuclei (%): 8% and 12%
  Population Healthy Nuclei (%): 78%
  Population Hoechst High Intensity Objects (%): 4%
  Population Membrane Permeable-Phenotype (%): 0% and 1%
  Population Mitochondria Different-Phenotype (%): 21% and 31%
  Population Mitotic Cells (%): 66% and 64%
  Population Normal (%): 95%
  Population Pyknosed Nuclei (%): 12% and 8%
  Population Tubulin-Different-Phenotype (%): 17% and 16%
  Total Cell Count: 481 and 530
[4]
  Population Apoptotic (%): 15% and 22%
  Population Fragmented Nuclei (%): 9% and 7%
  Population Healthy Nuclei (%): 77% and 83%
  Population Hoechst High Intensity Objects (%): 2% and 3%
  Population Membrane Permeable-Phenotype (%): 0%
  Population Mitochondria Different-Phenotype (%): 35% and 47%
  Population Mitotic Cells (%): 84% and 77%
  Population Normal (%): 97% and 96%
  Population Pyknosed Nuclei (%): 13% and 8%
  Population Tubulin-Different-Phenotype (%): 35% and 33%
  Total Cell Count: 434 and 482
[5]
  Population Apoptotic (%): 17% and 33%
  Population Fragmented Nuclei (%): 13% and 17%
  Population Healthy Nuclei (%): 79% and 74%
  Population Hoechst High Intensity Objects (%): 3% and 2%
  Population Membrane Permeable-Phenotype (%): 2%
  Population Mitochondria Different-Phenotype (%): 14% and 15%
  Population Mitotic Cells (%): 82% and 66%
  Population Normal (%): 96% and 97%
  Population Pyknosed Nuclei (%): 7%
  Population Tubulin-Different-Phenotype (%): 9% and 11%
  Total Cell Count: 893 and 799
[6]
  Population Apoptotic (%): 22% and 20%
  Population Fragmented Nuclei (%): 12% and 15%
  Population Healthy Nuclei (%): 77%
  Population Hoechst High Intensity Objects (%): 2% and 3%
  Population Membrane Permeable-Phenotype (%): 2% and 1%
  Population Mitochondria Different-Phenotype (%): 19% and 27%
  Population Mitotic Cells (%): 77% and 79%
  Population Normal (%): 97% and 96%
  Population Pyknosed Nuclei (%): 9% and 6%
  Population Tubulin-Different-Phenotype (%): 23% and 26%
  Total Cell Count: 671 and 666

## CC(/C=C1\SC(=S)N(CCCC(=O)Nc2ccc(C(=O)O)c(O)c2)C1=O)=C\c1ccccc1
[1]
  Population Apoptotic (%): 34% and 50%
  Population Fragmented Nuclei (%): 6%
  Population Healthy Nuclei (%): 81% and 84%
  Population Hoechst High Intensity Objects (%): 6%
  Population Membrane Permeable-Phenotype (%): 0%
  Population Mitochondria Different-Phenotype (%): 41% and 62%
  Population Mitotic Cells (%): 65% and 50%
  Population Normal (%): 93%
  Population Pyknosed Nuclei (%): 11% and 8%
  Population Tubulin-Different-Phenotype (%): 31% and 20%
  Total Cell Count: 422 and 389
[2]
  Population Apoptotic (%): 43% and 51%
  Population Fragmented Nuclei (%): 5%
  Population Healthy Nuclei (%): 76% and 79%
  Population Hoechst High Intensity Objects (%): 7%
  Population Membrane Permeable-Phenotype (%): 0%
  Population Mitochondria Different-Phenotype (%): 45% and 49%
  Population Mitotic Cells (%): 56% and 48%
  Population Normal (%): 92%
  Population Pyknosed Nuclei (%): 18% and 15%
  Population Tubulin-Different-Phenotype (%): 35% and 26%
  Total Cell Count: 313 and 327
[3]
  Population Apoptotic (%): 27% and 31%
  Population Fragmented Nuclei (%): 9% and 7%
  Population Healthy Nuclei (%): 79% and 83%
  Population Hoechst High Intensity Objects (%): 4% and 7%
  Population Membrane Permeable-Phenotype (%): 0%
  Population Mitochondria Different-Phenotype (%): 28% and 52%
  Population Mitotic Cells (%): 72% and 68%
  Population Normal (%): 95% and 92%
  Population Pyknosed Nuclei (%): 10% and 8%
  Population Tubulin-Different-Phenotype (%): 26% and 21%
  Total Cell Count: 604 and 491
[4]
  Population Apoptotic (%): 33% and 39%
  Population Fragmented Nuclei (%): 8%
  Population Healthy Nuclei (%): 75% and 79%
  Population Hoechst High Intensity Objects (%): 5% and 6%
  Population Membrane Permeable-Phenotype (%): 0%
  Population Mitochondria Different-Phenotype (%): 34% and 40%
  Population Mitotic Cells (%): 66% and 60%
  Population Normal (%): 94% and 93%
  Population Pyknosed Nuclei (%): 16% and 12%
  Population Tubulin-Different-Phenotype (%): 31% and 20%
  Total Cell Count: 369 and 422
[5]
  Population Apoptotic (%): 23% and 19%
  Population Fragmented Nuclei (%): 13% and 14%
  Population Healthy Nuclei (%): 79%
  Population Hoechst High Intensity Objects (%): 2% and 5%
  Population Membrane Permeable-Phenotype (%): 1% and 0%
  Population Mitochondria Different-Phenotype (%): 16% and 26%
  Population Mitotic Cells (%): 76% and 80%
  Population Normal (%): 97% and 94%
  Population Pyknosed Nuclei (%): 7% and 6%
  Population Tubulin-Different-Phenotype (%): 14% and 13%
  Total Cell Count: 998 and 673
[6]
  Population Apoptotic (%): 24% and 39%
  Population Fragmented Nuclei (%): 9% and 11%
  Population Healthy Nuclei (%): 79% and 82%
  Population Hoechst High Intensity Objects (%): 3% and 5%
  Population Membrane Permeable-Phenotype (%): 2%
  Population Mitochondria Different-Phenotype (%): 25% and 23%
  Population Mitotic Cells (%): 75% and 60%
  Population Normal (%): 96% and 94%
  Population Pyknosed Nuclei (%): 10% and 6%
  Population Tubulin-Different-Phenotype (%): 22% and 24%
  Total Cell Count: 479 and 555

## Cc1ccc(-c2ccc(F)cc2COc2ccc(CCC(=O)O)cc2)cc1
[1]
  Population Apoptotic (%): 42% and 33%
  Population Fragmented Nuclei (%): 6%
  Population Healthy Nuclei (%): 82% and 77%
  Population Hoechst High Intensity Objects (%): 9%
  Population Mitochondria Different-Phenotype (%): 36% and 50%
  Population Mitotic Cells (%): 57% and 66%
  Population Normal (%): 90%
  Population Pyknosed Nuclei (%): 15%
  Population Tubulin-Different-Phenotype (%): 18%
  Total Cell Count: 465 and 324
[2]
  Population Apoptotic (%): 32% and 42%
  Population Fragmented Nuclei (%): 10% and 7%
  Population Healthy Nuclei (%): 79% and 83%
  Population Hoechst High Intensity Objects (%): 7% and 6%
  Population Mitochondria Different-Phenotype (%): 46% and 58%
  Population Mitotic Cells (%): 67% and 57%
  Population Normal (%): 92% and 93%
  Population Pyknosed Nuclei (%): 10% and 9%
  Population Tubulin-Different-Phenotype (%): 33% and 15%
  Total Cell Count: 329 and 396
[3]
  Population Fragmented Nuclei (%): 10% and 9%
  Population Healthy Nuclei (%): 82% and 80%
  Population Hoechst High Intensity Objects (%): 3% and 7%
  Population Mitochondria Different-Phenotype (%): 16% and 33%
  Population Mitotic Cells (%): 84% and 47%
  Population Normal (%): 96% and 92%
  Population Pyknosed Nuclei (%): 7% and 9%
  Population Tubulin-Different-Phenotype (%): 10% and 13%
  Total Cell Count: 688 and 445
[4]
  Population Apoptotic (%): 36% and 51%
  Population Fragmented Nuclei (%): 11% and 6%
  Population Healthy Nuclei (%): 76% and 87%
  Population Hoechst High Intensity Objects (%): 3%
  Population Mitochondria Different-Phenotype (%): 30% and 37%
  Population Mitotic Cells (%): 63% and 48%
  Population Normal (%): 94% and 96%
  Population Pyknosed Nuclei (%): 6%
  Population Tubulin-Different-Phenotype (%): 18% and 13%
  Total Cell Count: 397 and 461
[5]
  Population Apoptotic (%): 17% and 36%
  Population Fragmented Nuclei (%): 15% and 14%
  Population Healthy Nuclei (%): 79% and 77%
  Population Hoechst High Intensity Objects (%): 1% and 2%
  Population Mitochondria Different-Phenotype (%): 7% and 18%
  Population Mitotic Cells (%): 82% and 63%
  Population Normal (%): 98% and 97%
  Population Pyknosed Nuclei (%): 5%
  Population Tubulin-Different-Phenotype (%): 8% and 9%
  Total Cell Count: 1149 and 631
[6]
  Population Apoptotic (%): 24% and 31%
  Population Fragmented Nuclei (%): 12% and 15%
  Population Healthy Nuclei (%): 78% and 79%
  Population Hoechst High Intensity Objects (%): 2% and 4%
  Population Mitochondria Different-Phenotype (%): 17% and 16%
  Population Mitotic Cells (%): 75% and 68%
  Population Normal (%): 97% and 95%
  Population Pyknosed Nuclei (%): 5%
  Population Tubulin-Different-Phenotype (%): 9% and 8%
  Total Cell Count: 713 and 702

## O=C1CSC(=O)N1C(CCc1ccncc1)COc1ccc(-c2cccc([N+](=O)[O-])c2)cc1 (stereo not drawn)
[1]
  Population Apoptotic (%): 18.32% and 7.02%
  Population Fragmented Nuclei (%): 3.08% and 7.35%
  Population Hoechst High Intensity Objects (%): 0.76% and 0%
  Population Membrane Permeable-Phenotype (%): 2.48% and 0%
  Population Mitochondria Different-Phenotype (%): 25.62% and 16.67%
  Population Mitotic Cells (%): 81.68% and 92.98%
  Population Normal (%): 99.24% and 100%
  Population Pyknosed Nuclei (%): 50.38% and 83.82%
  Total Cell Count: 262 and 136
[2]
  Population Apoptotic (%): 45.8% and 41.28%
  Population Fragmented Nuclei (%): 3.51% and 3.1%
  Population Healthy Nuclei (%): 19.88% and 12.4%
  Population Hoechst High Intensity Objects (%): 0.58% and 0%
  Population Membrane Permeable-Phenotype (%): 0%
  Population Mitochondria Different-Phenotype (%): 32.35% and 18.75%
  Population Mitotic Cells (%): 54.2% and 58.72%
  Population Normal (%): 99.42% and 100%
  Population Pyknosed Nuclei (%): 76.61% and 84.5%
  Population Tubulin-Different-Phenotype (%): 70.59% and 62.5%
  Total Cell Count: 172 and 129
[3]
  Population Apoptotic (%): 27.34% and 23.23%
  Population Fragmented Nuclei (%): 4.44% and 4.69%
  Population Hoechst High Intensity Objects (%): 0.52% and 0%
  Population Membrane Permeable-Phenotype (%): 0.42% and 0%
  Population Mitochondria Different-Phenotype (%): 35.71% and 17.39%
  Population Mitotic Cells (%): 72.66% and 76.77%
  Population Normal (%): 99.48% and 100%
  Population Pyknosed Nuclei (%): 33.42% and 77.34%
[4]
  Population Apoptotic (%): 78.62% and 78.15%
  Population Fragmented Nuclei (%): 2.66% and 5.11%
  Population Healthy Nuclei (%): 20.21% and 8.03%
  Population Hoechst High Intensity Objects (%): 1.05% and 0.72%
  Population Membrane Permeable-Phenotype (%): 0%
  Population Mitochondria Different-Phenotype (%): 81.58% and 63.64%
  Population Mitotic Cells (%): 21.38% and 21.85%
  Population Normal (%): 98.95% and 99.28%
  Population Pyknosed Nuclei (%): 77.13% and 86.86%
  Population Tubulin-Different-Phenotype (%): 100% and 45.45%
  Total Cell Count: 190 and 138
[5]
  Population Apoptotic (%): 14.91% and 17.91%
  Population Fragmented Nuclei (%): 2.27% and 5.07%
  Population Healthy Nuclei (%): 82.51% and 46.38%
  Population Hoechst High Intensity Objects (%): 0%
  Population Membrane Permeable-Phenotype (%): 2.59% and 1.56%
  Population Mitochondria Different-Phenotype (%): 37.38% and 28.12%
  Population Mitotic Cells (%): 85.09% and 82.09%
  Population Normal (%): 100%
[6]
  Population Apoptotic (%): 71.68% and 69.07%
  Population Fragmented Nuclei (%): 2.88% and 7.56%
  Population Hoechst High Intensity Objects (%): 1.89% and 0%
  Population Membrane Permeable-Phenotype (%): 3.37% and 0%
  Population Mitochondria Different-Phenotype (%): 95.51% and 84.62%
  Population Mitotic Cells (%): 28.32% and 30.93%
  Population Normal (%): 98.11% and 100%
  Population Pyknosed Nuclei (%): 54.33% and 81.51%
  Population Tubulin-Different-Phenotype (%): 84.27% and 69.23%
  Total Cell Count: 212 and 119
